Assay results reported in ChEMBL document CHEMBL1130238, “Synthesis and biological activity of a series of potent fluoromethyl ketone inhibitors of recombinant human calpain I” (J Med Chem, 1997).
Starred links: 1 amine or outer side, 2 acyl side, 3 side chain; linkers in the order of their positions; H or OH if unused. Non-standard residues stand in square brackets, D forms with d. Residues, ends and D or L forms follow the SMILES beside them. ξ: configuration not given here. *: point of attachment. Hydrocinnamoyl = O=C(CCc1ccccc1)*; ξF = NC(Cc1ccccc1)C(=O)O; Cbz = O=C(OCc1ccccc1)*; Boc = CC(C)(C)OC(=O)*; ξL = CC(C)CC(N)C(=O)O; CO = O=C([*:1])[*:2]; NHBn = c1ccc(CN*)cc1; ξAbu = CCC(N)C(=O)O; ξS = NC(CO)C(=O)O; CH2F = FC*

Tests used:
[1] = molecular target: Cathepsin B (Homo sapiens) (UniProt P07858); test: Compound was tested for inhibitory against cathepsin B
Procedure, shortened: (§1)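 Rates of enzyme inactivation for cathepsins B and L were measured using Cbz-Phe-Arg-AMC as the fluorogenic substrate, under previously published assay conditions.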

[2] = molecular target: T1, Calpain-1 catalytic subunit (Homo sapiens) (UniProt P07384); test: Inhibition of Calpain-I receptor
T1 sequence (whole entry): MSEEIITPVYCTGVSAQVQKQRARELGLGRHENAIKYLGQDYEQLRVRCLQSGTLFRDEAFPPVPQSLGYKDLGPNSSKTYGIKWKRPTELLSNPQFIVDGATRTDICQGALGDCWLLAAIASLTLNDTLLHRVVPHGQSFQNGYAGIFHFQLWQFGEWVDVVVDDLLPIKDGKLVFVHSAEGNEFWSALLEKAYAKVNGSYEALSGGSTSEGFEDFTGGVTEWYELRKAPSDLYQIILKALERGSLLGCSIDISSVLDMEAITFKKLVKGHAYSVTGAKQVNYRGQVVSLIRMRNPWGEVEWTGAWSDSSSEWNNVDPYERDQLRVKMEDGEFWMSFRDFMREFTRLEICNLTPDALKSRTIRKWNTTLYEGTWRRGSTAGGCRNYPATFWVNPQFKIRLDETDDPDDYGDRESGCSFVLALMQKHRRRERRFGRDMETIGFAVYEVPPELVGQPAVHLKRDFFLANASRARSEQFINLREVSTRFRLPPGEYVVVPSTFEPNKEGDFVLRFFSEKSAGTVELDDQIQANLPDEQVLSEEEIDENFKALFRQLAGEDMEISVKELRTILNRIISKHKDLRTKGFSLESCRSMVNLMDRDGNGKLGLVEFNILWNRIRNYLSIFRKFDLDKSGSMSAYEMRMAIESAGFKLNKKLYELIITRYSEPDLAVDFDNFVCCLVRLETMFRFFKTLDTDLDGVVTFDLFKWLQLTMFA

[3] = molecular target: Procathepsin L (Homo sapiens) (UniProt P07711); test: Compound was tested for inhibitory against cathepsin L; procedure, shortened: as §1
Chain of Procathepsin L (Homo sapiens) (P07711 114-333 limits assumed): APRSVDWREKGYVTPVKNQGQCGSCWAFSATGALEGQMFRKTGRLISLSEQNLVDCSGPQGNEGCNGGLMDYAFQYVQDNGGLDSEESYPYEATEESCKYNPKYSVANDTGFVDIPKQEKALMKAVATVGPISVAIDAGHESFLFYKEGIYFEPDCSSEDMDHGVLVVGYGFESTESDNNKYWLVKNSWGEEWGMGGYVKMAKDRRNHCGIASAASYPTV

[4] = molecular target: Cathepsin B (Homo sapiens) (UniProt P07858); test: Compound was tested for inhibitory activities against cathepsin B; procedure, shortened: as §1
MOLT-4 [5] = test: Inhibitory activity against […] cells(Human Leukemia T- cells) using intact cell assay method, at 10 uM; assay type: functional
Procedure, shortened: (§2)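 Molt-4 cells (2×10^7/mL in HEPES-buffered saline, pH 7.2–7.5) were preincubated with inhibitor for 10 min at 37 °C, then challenged for 30 min at 37 °C by adding medium containing inhibitor, 10 mM Ca2+ and 40 μM ionomycin. Lysates were immunoblotted for calpain I-mediated spectrin breakdown products. Percent inhibition came from densitometry against no-inhibitor samples; IC50 by nonlinear regression.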

MOLT-4 [6] = test: Inhibitory activity against MOH-4 cells(Human Leukemia T- cells) using intact cell assay method.; assay type: functional, cell-based; procedure, shortened: as §2
[7] = molecular target: Cathepsin B (Homo sapiens) (UniProt P07858); test: Compound was tested for inhibitory against Cathepsin B; procedure, shortened: as §1
[8] = molecular target: Procathepsin L (Homo sapiens) (UniProt P07711); test: Compound was tested for inhibitory activity against cathepsin L; procedure, shortened: as §1
[9] = molecular target: Procathepsin L (Homo sapiens) (UniProt P07711); test: Compound was tested for inhibitory against cathepsin L.; procedure, shortened: as §1
[10] = molecular target: Cathepsin B (Homo sapiens) (UniProt P07858); test: Compound was tested for inhibitory activity against cathepsin B
Procedure, shortened: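 Rate of inactivation of cathepsin B, with Cbz-Phe-Arg-AMC as substrate.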

[11] = molecular target: T1, Calpain-1 catalytic subunit (Homo sapiens); test: Compound was tested for inhibitory uM

SMILES | K [1] [M⁻¹ s⁻¹] | K [2] [M⁻¹ s⁻¹] | K [3] [M⁻¹ s⁻¹] | IC50 (MOLT-4 [6]) [nM] | further results
CC(C)C[C@H](NC(=O)CCc1ccccc1)C(=O)NC(Cc1ccccc1)C(=O)CF (stereo partly specified) (Hydrocinnamoyl-Leu-[ξF]-CH2F) | 600 | 26600 | 800 | – | –
CC(C)C[C@H](N)C(=O)N[C@@H](Cc1ccccc1)C(=O)CF (H-Leu-Phe-CH2F) | 25 | 8000 | 250 | – | –
CC(C)C[C@H](NC(=O)OC(C)(C)C)C(=O)NC(Cc1ccccc1)C(=O)CF (stereo partly drawn) (Boc-Leu-[ξF]-CH2F) | – | 68600 | 100 | – | K [4]: 150 M⁻¹ s⁻¹; inhibition at 10 µM (MOLT-4 [5]): 42%
CC(C)C[C@H](NC(=O)OCc1ccccc1)C(=O)NC(Cc1ccccc1)C(=O)CF (stereo partly drawn) (Cbz-Leu-[ξF]-CH2F) | 300 | 136000 | 5000 | 200 | –
CC(C)C[C@H](NC(=O)NCc1ccccc1)C(=O)NC(Cc1ccccc1)C(=O)CF (stereo partly specified) ({NHBn-CO}-Leu-[ξF]-CH2F) | – | 67000 | – | 800 | K [7]: 275 M⁻¹ s⁻¹; K [8]: 9400 M⁻¹ s⁻¹
CC(C)C[C@H](NS(=O)(=O)N1CCOCC1)C(=O)NC(Cc1ccccc1)C(=O)CF (stereo partly specified) | 100 | 67200 | – | 10000 | K [9]: 3200 M⁻¹ s⁻¹

More lines, main results first:

K [1] [M⁻¹ s⁻¹] | K [2] [M⁻¹ s⁻¹] | K [3] [M⁻¹ s⁻¹] | IC50 (MOLT-4 [6]) [nM] | SMILES | further results
16300 | 21000 | 31000 | – | CC(C)C[C@H](NC(=O)OCc1ccccc1)C(=O)NC(CO)C(=O)CF (stereo partly drawn) (Cbz-Leu-[ξS]-CH2F) | –
4600 | 290000 | 256000 | 100 | CC(C)CC(NC(=O)OCc1ccccc1)C(=O)N[C@@H](CC(C)C)C(=O)NC(Cc1ccccc1)C(=O)CF (stereo partly specified) (Cbz-[ξL]-Leu-[ξF]-CH2F) | –
9000 | 100000 | – | 1300 | CC(C)C[C@H](NC(=O)OCc1ccccc1)C(=O)NC(COC1CCCCO1)C(=O)CF (stereo partly specified) | K [8]: 22600 M⁻¹ s⁻¹
24500 | 24200 | 64000 | – | CCC(NC(=O)[C@H](CC(C)C)NC(=O)OCc1ccccc1)C(=O)CF (stereo partly drawn) (Cbz-Leu-[ξAbu]-CH2F) | –
– | 4700 | – | – | CC(C)C[C@H](NC(=O)[C@H]1O[C@@H]1C(=O)O)C(=O)NCCCCN=C(N)N | –
– | – | 110000 | – | CC(NC(=O)[C@H](Cc1ccccc1)NC(=O)OCc1ccccc1)C(=O)CF (stereo partly specified) | K [10]: 21000 M⁻¹ s⁻¹; K [11]: No significant inhibition
– | – | 48400 | 200 | CC(C)C[C@H](NC(=O)N1CCc2ccccc2C1)C(=O)NC(Cc1ccccc1)C(=O)CF (stereo partly specified) | K [7]: 7500 M⁻¹ s⁻¹
360 | 35000 | 21500 | – | CC(C)[C@H](NC(=O)OCc1ccccc1)C(=O)NC(Cc1ccccc1)C(=O)CF (stereo partly drawn) (Cbz-Val-[ξF]-CH2F) | –
